Four compounds from ChEMBL document CHEMBL4765448, “Multiple biological active 4-aminopyrazoles containing trifluoromethyl and their 4-nitroso-precursors: Synthesis and evaluation” (Eur J Med Chem, 2020) can be followed below.

In brackets after ≈: the same amount, converted by molar mass. Activity calls are given as the source filed them. The rule behind the calls is not given here.

For data set [1], the system named is Staphylococcus aureus. Description: Antibacterial activity against methicillin resistant Staphylococcus aureus. The data set is classed as functional.
For data set [2], the system named is Rattus norvegicus. Description: Antiinflammatory activity in rat model of carrageenan-induced paw edema assessed as inhibition of hind paw swelling at 15 mg/kg, ip measured after 5 hrs. The data set is classed as functional, organism-based. On the technique in general: The carrageenan paw model is a standard test of acute inflammation.
The test system of another data set is Epidermophyton floccosum. Description: Antifungal activity against Epidermophyton floccosum. It counts as functional.
For data set [3], the system named is Staphylococcus aureus. In words: Antibacterial activity against Staphylococcus aureus. The data set is classed as functional.
The next data set deals with Pseudomonas aeruginosa. Description: Antibacterial activity against Pseudomonas aeruginosa. It counts as functional.
A further data set concerns Escherichia coli. Description: Antibacterial activity against Escherichia coli. The data set is classed as functional.
For a further data set, the system named is Neisseria gonorrhoeae. In words: Antibacterial activity against Neisseria gonorrhoeae. The data set is classed as functional.
The nature of data set [4]: Acute toxicity in mouse at 150 mg/kg, ip administered as single dose. It counts as organism-based. To be noted: in vivo. Summed up: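 Mice, single intraperitoneal dose, following OECD Guideline for testing of chemicals; three mice per dose level; doses tested 10–300 mg/kg. Read-out is the number of survivors out of 3, used to estimate the expected LD50 range.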
The subject of the next data set is Proteus vulgaris. In words: Antibacterial activity against Proteus vulgaris. The data set is classed as functional.
Another data set deals with Candida albicans. Description: Antifungal activity against Candida albicans. The data set is classed as functional.
The next data set has as its system Streptococcus pyogenes. In words: Antibacterial activity against Streptococcus pyogenes. The data set is classed as functional.
For the next data set, the system named is Trichophyton tonsurans. Description: Antifungal activity against Trichophyton tonsurans. It counts as functional.
The test system of another data set is NHDF. Description: Cytotoxicity against HDF cells. It counts as cell-based, Homo sapiens. The following applies: nhdf.
A further data set deals with Shigella flexneri. Description: Antibacterial activity against Shigella flexneri. The data set is classed as functional.
Another data set deals with Microsporum canis. Description: Antifungal activity against Microsporum canis. The data set is classed as functional.
For another data set, the system named is Citrobacter braakii. Description: Antibacterial activity against Citrobacter braakii. It counts as functional.
Data set [5] concerns Mycobacterium tuberculosis. In words: Antitubercular activity against Mycobacterium tuberculosis H37Rv. The data set is classed as functional. Summed up: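 Mycobacterium tuberculosis strain H37Rv; minimum inhibitory concentration (MIC) taken as the lowest level needed to inhibit bacterial growth; isoniazid and pyrazinamide served as reference drugs.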
The next data set relates to HeLa. In words: Cytotoxicity against human HeLa cells. The data set is classed as functional, cell-based.
The next data set relates to Serratia marcescens. In words: Antibacterial activity against Serratia marcescens. It counts as functional.
The nature of data set [6]: Selectivity index, ratio of IC50 for HDF cells to IC50 for human HeLa cells. The data set is classed as toxicity. To be noted: HDF cells versus HeLa cells, read-out: Ratio IC50.
The test system of the next data set is Klebsiella pneumoniae. Description: Antibacterial activity against Klebsiella pneumoniae. It counts as functional.
A further data set has as its system Trichophyton rubrum. Description: Antifungal activity against Trichophyton rubrum. It counts as functional.
Data set [7] is described as follows: Antioxidant activity assessed as trolox equivalent of ABTS radical scavenging activity measured after 1 hr by UV-vis spectrophotometric method. It counts as functional. A digest of the protocol:
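ABTS cation-radical decolorization was read spectrophotometrically as the fall in absorbance after 1 h. Trolox was the reference. TEAC was taken as the ratio of concentration-response slopes, test/Trolox, and IC50 was also derived. Data are mean ± SEM, n = 3.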

The test system of data set [8] is Trichophyton interdigitale. In words: Antifungal activity against Trichophyton mentagrophytes var. interdigitale. The data set is classed as functional.
A further data set relates to Nannizzia gypsea. In words: Antifungal activity against Trichophyton gypseum. The data set is classed as functional.
In data set [9] the test system is Erythrocyte. Description: Antioxidant activity in human erythrocytes assessed as protection against AAPH-induced hemolysis at 400 uM preincubated for 20 mins followed by AAPH addition and measured after 2 hrs by spectrophotometric method relative to control. The following applies: time 140 min, 2.333 h. It counts as functional. A digest of the protocol: (§1)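 Erythrocyte hemolysis assay with AAPH as the free-radical initiator, testing 50 and 400 µM. Results are expressed as relative protection of membranes against oxidative damage, each the mean of two independent experiments.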

The nature of data set [10]: Antioxidant activity assessed as AAPH scavenging activity by measuring residual fluorescence at 50 uM measured at 1 min interval for 30 mins by ORAC fluorescein assay relative to control. It counts as functional. A digest of the protocol:
(§2)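 ORAC-FL assay with fluorescein as the probe and AAPH as the peroxyl radical generator. The loss of fluorescence over time was followed, and the result is given as % fluorescence restored at 10 and 50 µM. Each value is the mean of two independent experiments.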

Data set [11] deals with Erythrocyte. In words: Antioxidant activity in human erythrocytes assessed as protection against AAPH-induced hemolysis at 50 uM preincubated for 20 mins followed by AAPH addition and measured after 2 hrs by spectrophotometric method relative to control. The following applies: time 140 min, 2.333 h. It counts as functional. Summed up:
as §1

Data set [12] in a line: Antioxidant activity assessed as AAPH scavenging activity by measuring residual fluorescence at 10 uM measured at 1 min interval for 30 mins by ORAC fluorescein assay relative to control. It counts as functional. Summed up: as §2
The test system of data set [13] is Rattus norvegicus. In words: Analgesic activity in rat assessed as prolongation of latency period at 15 mg/kg, ip measured after 1 hr by hot-plate test relative to control. It counts as functional. Summed up: (§3)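 Hot-plate test in rats. Compounds were given by intraperitoneal injection. Latency was read at 1 h and, for some compounds, also at 2 h after dosing. Results are expressed as % prolongation of the latent period versus vehicle-treated control. Significance was given as p-values.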

Data set [14] has as its system Rattus norvegicus. In words: Analgesic activity in rat assessed as prolongation of latency period at 15 mg/kg, ip measured after 2 hrs by hot-plate test relative to control. It counts as functional. A digest of the protocol:
as §3

Data set [15] is described as follows: Drug metabolism assessed as nitric oxide release in absence of rat plasma by Griess reagent based assay. The data set is classed as cell-free. A general note: Griess reagent forms a coloured azo dye with nitrite.
Data set [16] is described as follows: Drug metabolism assessed as nitric oxide release in presence of rat plasma by Griess reagent based assay. The data set is classed as cell-free.

Broadly, the MIC is the lowest concentration that inhibits growth of the organism. Usually IC50 stands for the concentration that gives 50% inhibition. As to `Cc1[nH]nc(C(F)(F)F)c1N=O`, the MIC in the data set with Staphylococcus aureus [1] came to 62.5 µg/mL (≈ 349 µM); with Epidermophyton floccosum, 50 µg/mL (≈ 279 µM); with Staphylococcus aureus [3], 31.2 µg/mL (≈ 174 µM); against Pseudomonas aeruginosa, 500 µg/mL (≈ 2790 µM); in the data set on Escherichia coli, 250 µg/mL (≈ 1400 µM); in the data set on Neisseria gonorrhoeae, 15.6 µg/mL (≈ 87.1 µM). Further, the MIC with Proteus vulgaris was 31.2 µg/mL (≈ 174 µM); in the data set with Candida albicans it was 50 µg/mL (≈ 279 µM); in the data set with Streptococcus pyogenes, 7.8 µg/mL (≈ 43.6 µM); against Trichophyton tonsurans, 50 µg/mL (≈ 279 µM); against Shigella flexneri, 250 µg/mL (≈ 1400 µM); with Microsporum canis, 25 µg/mL (≈ 140 µM). Besides, the MIC is 250 µg/mL (≈ 1400 µM) against Citrobacter braakii; 1.62 µg/mL (≈ 9.05 µM) in data set [5]; 250 µg/mL (≈ 1400 µM) against Serratia marcescens; 500 µg/mL (≈ 2790 µM) with Klebsiella pneumoniae; 25 µg/mL (≈ 140 µM) with Trichophyton rubrum; 50 µg/mL (≈ 279 µM) in data set [8]. Further, the MIC in the data set with Nannizzia gypsea came out at 50 µg/mL (≈ 279 µM). In addition, the outcome in the data set with Rattus norvegicus [2] was Active. The Activity entry in [4] was “Toxic”; in the data set on HeLa, “Dose-dependent effect”. The IC50 result is “Not Active” in the data set on NHDF and 61.6 µM with HeLa (Homo sapiens, HeLa, read-out: IC50). Besides, in data set [6], the selectivity ratio is > 1.62. Moreover, the outcome in data set [7] was inactive.
For the compound `Cc1ccc(-c2[nH]nc(C(F)(F)F)c2N=O)cc1`, in the data set on Rattus norvegicus [2], the result was Active. Further, the “fold change (FC)” value in the data set on Erythrocyte [9] and in the data set with Erythrocyte [11] was 1.03 each time. Besides, the Activity is -99.8% in data set [10], “Non-Toxic” in data set [4], -60% in [12] and 0.02 equiv in [7]. Moreover, the result in the data set on Rattus norvegicus [13] and in the data set on Rattus norvegicus [14] was inactive.
Regarding `Cn1nc(C(F)(F)F)c(N=O)c1-c1cccs1`, the outcome in the data set with Rattus norvegicus [2] was Active. Also, the MIC is 50 µg/mL (≈ 191 µM) in the data set on Epidermophyton floccosum; > 500 µg/mL with Staphylococcus aureus [3]; > 500 µg/mL against Pseudomonas aeruginosa; 500 µg/mL (≈ 1910 µM) in the data set on Escherichia coli; 500 µg/mL (≈ 1910 µM) against Neisseria gonorrhoeae; > 500 µg/mL against Proteus vulgaris. In addition, the MIC in the data set on Candida albicans was 25 µg/mL (≈ 95.7 µM); with Streptococcus pyogenes, > 500 µg/mL; with Trichophyton tonsurans it was 50 µg/mL (≈ 191 µM); against Shigella flexneri it was > 500 µg/mL; against Microsporum canis, 25 µg/mL (≈ 95.7 µM); with Citrobacter braakii, > 500 µg/mL. Moreover, the MIC in data set [5] is 12.5 µg/mL (≈ 47.9 µM); with Serratia marcescens, > 500 µg/mL; in the data set with Klebsiella pneumoniae, > 500 µg/mL; in the data set on Trichophyton rubrum, 12.5 µg/mL (≈ 47.9 µM); in data set [8] it was 25 µg/mL (≈ 95.7 µM); in the data set on Nannizzia gypsea, 50 µg/mL (≈ 191 µM). For the same compound, the figures for the Drug metabolism result in data set [15] and in data set [16] were “Metabolite not detected” and “Metabolite detected”, respectively. Further, the Activity in the data set with Rattus norvegicus [13] is given as 29.8%; in the data set with Rattus norvegicus [14], 43.8%.
As to `O=[N+]([O-])O[C@H]1CO[C@H]2[C@@H]1OC[C@H]2O[N+](=O)[O-]`, the Drug metabolism result in [15] is “Metabolite detected”.
